The record followed here is ChEMBL document CHEMBL1145271 (Bioorg Med Chem Lett, 2005).

Assay [1] addresses T1, Kappa-type opioid receptor (Homo sapiens, UniProt P41145). In words: Activation of human Opioid receptor kappa 1 expressed in chinese hamster ovary cells to enhance [35S]GTP-gamma-S, binding compared to U50,488H. The format is functional, cell-based. In short, it runs like this: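 Agonist efficacy at human κ-opioid receptor, read as enhancement of [35S]GTPγS binding and expressed as % of the maximal response to U50,488H. Mean of at least three independent experiments, each run in duplicate.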
A general note: Binding of GTPγS marks nucleotide exchange on a G protein.

The target in assay [2] is T1, Kappa-type opioid receptor. The assay can be described thus: Inhibition of [3H]diprenorphine binding to human Opioid receptor kappa 1 expressed in chinese hamster ovary cells. Type of assay: cell-based, CHO. The method, boiled down: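 Ki from inhibition of [3H]diprenorphine binding to human κ-opioid receptor. Mean of at least three independent experiments, each run in duplicate.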

The target in assay [3] is T1, Kappa-type opioid receptor. The assay can be described thus: Effective concentration for activation of human Opioid receptor kappa 1 expressed in chinese hamster ovary cells to enhance [35S]GTP-gamma-S, binding. The format is functional, cell-based. In short, it runs like this:
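EC50 for human κ-opioid receptor activation, read as enhancement of [35S]GTPγS binding. Mean of at least three independent experiments, each run in duplicate.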

T1 sequence (P41145 whole entry): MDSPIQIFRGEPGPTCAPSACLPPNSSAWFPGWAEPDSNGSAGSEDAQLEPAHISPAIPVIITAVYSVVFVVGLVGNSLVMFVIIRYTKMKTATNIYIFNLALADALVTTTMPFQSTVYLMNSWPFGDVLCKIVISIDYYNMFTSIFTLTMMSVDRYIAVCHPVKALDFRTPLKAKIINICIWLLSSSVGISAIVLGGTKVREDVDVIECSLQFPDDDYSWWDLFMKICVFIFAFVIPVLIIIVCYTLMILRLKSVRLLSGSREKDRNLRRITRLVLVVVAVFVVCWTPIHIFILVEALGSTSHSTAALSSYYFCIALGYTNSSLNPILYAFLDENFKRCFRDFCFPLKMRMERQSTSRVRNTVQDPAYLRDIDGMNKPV

As to `CCO[C@H]1C[C@@H](C(=O)OC)[C@]2(C)CC[C@H]3C(=O)O[C@H](c4ccoc4)C[C@]3(C)[C@H]2C1=O`, in assay [1], the Efficacy amounted to 103%.
The term Ki denotes a dissociation constant, usually derived from enzyme kinetics or from competition with a known ligand. Broadly, the EC50 is the concentration needed to bring the measured effect to its halfway point. On to `CCCC(=O)O[C@H]1C[C@@H](C(=O)OC)[C@]2(C)CC[C@H]3C(=O)O[C@H](c4ccoc4)C[C@]3(C)[C@H]2C1=O`, for which the Efficacy in assay [1] was found to be 97%. For the same compound, the affinity in assay [2], expressed as Ki, was 4.9 nM. In assay [3], the EC50 was 9.9 nM.
With `CCN[C@@H]1C[C@@H](C(=O)OC)[C@]2(C)CC[C@H]3C(=O)O[C@H](c4ccoc4)C[C@]3(C)[C@H]2C1=O`, the affinity in assay [2] corresponds to a Ki of 28.9 nM. Moreover, the 50% effective concentration (EC50) in assay [3] came out at 68.9 nM.
Take `C=CCO[C@H]1C[C@@H](C(=O)OC)[C@]2(C)CCC3C(=O)O[C@H](c4ccoc4)C[C@]3(C)[C@H]2C1=O` (stereo partly drawn): the Efficacy in assay [1] worked out at 106%. This compound displayed an inhibition constant (Ki) in assay [2] of 60.1 nM. Besides, in assay [3], the concentration for a half-maximal effect (EC50) was 145 nM.
Turning to `CCCCO[C@H]1C[C@@H](C(=O)OC)[C@]2(C)CCC3C(=O)O[C@H](c4ccoc4)C[C@]3(C)[C@H]2C1=O` (stereo partly drawn), the Ki in assay [2] turned out to be 35.8 nM. Besides, the EC50 in assay [3] turned out to be 104 nM.
The like results for `CCNC(=O)O[C@H]1C[C@@H](C(=O)OC)[C@]2(C)CC[C@H]3C(=O)O[C@H](c4ccoc4)C[C@]3(C)[C@H]2C1=O` were, in that order, 462 nM and over 1000 nM.
Take `CCCO[C@H]1C[C@@H](C(=O)OC)[C@]2(C)CC[C@H]3C(=O)O[C@H](c4ccoc4)C[C@]3(C)[C@H]2C1=O` [SALVINORIN A PROPYL ETHER]: the Efficacy in assay [1] came out at 100%. The affinity in assay [2], expressed as Ki, was 28.7 nM. In addition, in assay [3], the 50% effective concentration (EC50) came to 67.4 nM.
For the compound `COC(=O)[C@@H]1C[C@H](OCc2ccccc2)C(=O)[C@H]2[C@@]1(C)CCC1C(=O)O[C@H](c3ccoc3)C[C@@]12C` (stereo partly drawn), the Ki in assay [2] came to 75.7 nM. The EC50 in assay [3] turned out to be 161 nM.
Compound `COC(=O)[C@@H]1C[C@H](OC(=O)CN(C)C)C(=O)[C@H]2[C@@]1(C)CC[C@H]1C(=O)O[C@H](c3ccoc3)C[C@]21C` gave a Ki in assay [2] of over 10000 nM.
Regarding `COC(=O)[C@@H]1C[C@H](OC)C(=O)[C@H]2[C@@]1(C)CC[C@H]1C(=O)O[C@H](c3ccoc3)C[C@]21C`, in assay [1], the Efficacy was determined as 98%. Also, the affinity in assay [2] corresponds to a Ki of 220 nM. Also, the EC50 in assay [3] was 389 nM.
The corresponding values for `COC(=O)[C@@H]1C[C@H](OC(N)=O)C(=O)[C@H]2[C@@]1(C)CC[C@H]1C(=O)O[C@H](c3ccoc3)C[C@]21C` are 99%, 3.2 nM and 6.2 nM.
For the compound `CNC(=O)O[C@H]1C[C@@H](C(=O)OC)[C@]2(C)CC[C@H]3C(=O)O[C@H](c4ccoc4)C[C@]3(C)[C@H]2C1=O`, the Efficacy in assay [1] came to 81%. Further, in assay [2], affinity was put at a Ki of 83 nM. In assay [3], the concentration for a half-maximal effect (EC50) is 201 nM.
In assay [2], `COC(=O)[C@@H]1C[C@H](OC(=O)CNC(C)=O)C(=O)[C@H]2[C@@]1(C)CC[C@H]1C(=O)O[C@H](c3ccoc3)C[C@]21C` had an inhibition constant Ki of over 10000 nM.
For `COC(=O)[C@@H]1C[C@H](O)C(=O)[C@H]2[C@@]1(C)CC[C@H]1C(=O)O[C@H](c3ccoc3)C[C@]21C`, in assay [1], the Efficacy came to 98%.
The compound `CN[C@@H]1C[C@@H](C(=O)OC)[C@]2(C)CC[C@H]3C(=O)O[C@H](c4ccoc4)C[C@]3(C)[C@H]2C1=O` gave an inhibitory constant (Ki) in assay [2] of over 10000 nM.
For the compound `COC(=O)[C@@H]1C[C@H](OC(=O)[C@H](C)N)C(=O)[C@H]2[C@@]1(C)CC[C@H]1C(=O)O[C@H](c3ccoc3)C[C@]21C`, the Ki in assay [2] was over 10000 nM.
In the case of `CCC(=O)O[C@H]1C[C@@H](C(=O)OC)[C@]2(C)CC[C@H]3C(=O)O[C@H](c4ccoc4)C[C@]3(C)[C@H]2C1=O`, in assay [1], the Efficacy stood at 94%. In assay [2], this compound came in with a Ki of 7.2 nM. In addition, in assay [3], the EC50 stood at 20.4 nM.
The like results for `COC(=O)[C@@H]1C[C@@H](N(C)C)C(=O)[C@H]2[C@@]1(C)CC[C@H]1C(=O)O[C@H](c3ccoc3)C[C@]21C` were, in that order, 105%, 90.9 nM and 343 nM.
